Where “and” joins values, the source holds several entries; their conditions need not be identical. Equal values may be shown once.
How the values were obtained:
[1] = target: integrin α4β1 (VLA-4) (Mus musculus, UniProt P09055+Q00651); experiment: Saturation binding assay in B16F10 melanoma cells; details: 4 °C, 2 h, 0.1–80 nM
Procedure, shortened: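 Binding medium was HBSS with 0.1% BSA and 1 mM Mn²⁺. Nonspecific binding was measured with 12 μg unlabelled ligand. After 2 h on ice, cells were rinsed, lysed in 0.5% SDS and gamma-counted. Counts were normalised to BCA protein, n=3 per point.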

[2] = Biodistribution studies in B16F10 tumor-bearing mice; assay type: in vivo, C57BL/6 mice; details: C57BL/6, mouse, iv, total radioactivity; for tissue uptake at 2 h: 14 μCi (14 ng); for tissue to tissue ratio at 2 h: 14 ng
Procedure, shortened: (§1)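 Subcutaneous B16F10 tumours (1 × 10⁷ cells in PBS:Matrigel 1:1) grown 14–21 d in 7-wk-old C57BL/6 mice. Mice (n = 5/group) were given the ⁶⁴Cu-labelled conjugate i.v., 14 μCi (14 ng; 1000 μCi/μg); the blocking group's dose was premixed with 50 μg unlabelled ligand. Animals were killed at 2 h, and tissues and tumour were weighed and gamma-counted. %ID/g was decay-corrected against an injected-dose standard; mean±SD.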

[3] = system: B16F10 tumor-bearing mice; experiment: as above; assay type: in vivo, C57BL/6 mice; details: 2 h, co-administered with excess cold LLP2A (50 μg)
Procedure, shortened: as §1

[4] = system: B16F10 tumor-bearing mice; experiment: Small animal PET/CT imaging of B16F10 tumor-bearing mice; assay type: in vivo, C57BL/6 mice; details: 2 h post-injection
Procedure, shortened: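 Mice bearing B16F10 tumours received the ⁶⁴Cu-labelled conjugate by tail vein, 100 μCi (667 ng); half of the doses were premixed with 100 μg unlabelled ligand. PET/CT was done at 2 and 24 h under 1–2% isoflurane, with 15 or 30 min static scans and MAP reconstruction. CT-guided ROIs gave maximum SUV (nCi/mL × weight/injected dose), and tumour:background ratios were taken from MIP images (n = 2).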

[5] = system: B16F10 tumor-bearing mice; details: 2 h post-injection, 5 μCi (12.5 ng); previously published data; cited from earlier work

Sequence of integrin α4β1 (VLA-4) (Q00651 41-1039): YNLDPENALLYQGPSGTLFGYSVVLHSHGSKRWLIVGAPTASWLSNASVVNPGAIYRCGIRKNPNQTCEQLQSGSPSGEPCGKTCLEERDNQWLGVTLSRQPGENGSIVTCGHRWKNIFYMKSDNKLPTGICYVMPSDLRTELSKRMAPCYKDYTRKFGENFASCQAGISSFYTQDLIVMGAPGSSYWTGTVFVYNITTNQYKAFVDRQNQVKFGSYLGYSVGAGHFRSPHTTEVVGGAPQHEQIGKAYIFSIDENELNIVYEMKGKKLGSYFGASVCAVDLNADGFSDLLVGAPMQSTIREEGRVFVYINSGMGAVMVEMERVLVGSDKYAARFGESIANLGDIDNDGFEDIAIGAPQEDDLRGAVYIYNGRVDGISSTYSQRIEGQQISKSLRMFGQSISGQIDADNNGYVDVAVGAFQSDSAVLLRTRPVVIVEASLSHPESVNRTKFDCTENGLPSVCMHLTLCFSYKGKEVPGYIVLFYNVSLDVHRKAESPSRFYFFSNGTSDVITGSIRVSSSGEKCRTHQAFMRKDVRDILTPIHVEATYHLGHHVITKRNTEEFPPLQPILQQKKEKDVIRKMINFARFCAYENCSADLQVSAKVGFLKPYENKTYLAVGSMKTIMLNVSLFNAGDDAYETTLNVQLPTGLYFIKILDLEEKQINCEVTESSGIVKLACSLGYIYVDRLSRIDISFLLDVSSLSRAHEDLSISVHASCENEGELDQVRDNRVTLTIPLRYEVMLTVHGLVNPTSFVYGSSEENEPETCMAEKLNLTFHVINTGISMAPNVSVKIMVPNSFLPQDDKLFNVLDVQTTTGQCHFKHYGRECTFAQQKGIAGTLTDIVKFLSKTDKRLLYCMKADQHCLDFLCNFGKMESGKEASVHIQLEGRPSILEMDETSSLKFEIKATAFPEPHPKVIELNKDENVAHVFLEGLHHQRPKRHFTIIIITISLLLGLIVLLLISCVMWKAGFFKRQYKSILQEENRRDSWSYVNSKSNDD
Sequence of integrin α4β1 (VLA-4) (P09055 21-798): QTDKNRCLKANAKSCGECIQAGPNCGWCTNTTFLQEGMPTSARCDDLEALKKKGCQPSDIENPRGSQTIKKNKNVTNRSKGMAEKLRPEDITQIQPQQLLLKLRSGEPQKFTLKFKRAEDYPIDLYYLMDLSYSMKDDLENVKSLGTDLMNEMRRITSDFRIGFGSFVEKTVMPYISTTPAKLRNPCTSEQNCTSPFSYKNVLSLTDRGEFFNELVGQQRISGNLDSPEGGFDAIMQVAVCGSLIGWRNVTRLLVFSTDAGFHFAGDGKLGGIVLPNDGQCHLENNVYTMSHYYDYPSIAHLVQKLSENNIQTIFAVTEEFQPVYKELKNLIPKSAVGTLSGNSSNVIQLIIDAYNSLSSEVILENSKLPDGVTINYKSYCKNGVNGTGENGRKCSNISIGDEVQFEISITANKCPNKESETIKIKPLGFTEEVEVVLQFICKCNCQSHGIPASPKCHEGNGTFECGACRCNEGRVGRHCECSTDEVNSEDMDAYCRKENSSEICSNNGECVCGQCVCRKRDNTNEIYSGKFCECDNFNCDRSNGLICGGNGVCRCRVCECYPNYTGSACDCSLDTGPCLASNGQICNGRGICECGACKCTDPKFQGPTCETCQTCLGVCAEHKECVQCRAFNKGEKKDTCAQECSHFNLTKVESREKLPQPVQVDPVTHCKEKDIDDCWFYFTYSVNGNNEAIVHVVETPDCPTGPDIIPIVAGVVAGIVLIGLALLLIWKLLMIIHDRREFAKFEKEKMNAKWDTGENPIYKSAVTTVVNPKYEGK

SMILES | receptor concentration (Bmax) [1] | tissue uptake at 2 h ([2]; bone) [%ID/g] | tissue uptake at 2 h ([2]; kidney) [%ID/g] | tissue uptake at 2 h ([2]; liver) [%ID/g] | tissue uptake at 2 h ([2]; marrow) [%ID/g] | tissue uptake at 2 h ([2]; spleen) [%ID/g] | tissue to tissue ratio at 2 h ([2]; tumor / blood) | tissue to tissue ratio at 2 h ([2]; tumor / muscle) | tissue uptake at 2 h ([2]; tumor) [%ID/g] | Radiotracer uptake in tumor, spleen and bone in the presence of blocking agent [3] | Fold higher tumor to background ratio than ^64Cu-CB-TE2A-LLP2A [4] | Tumor to blood ratio [5] | Tumor to muscle ratio [5]
Cc1ccccc1NC(=O)Nc1ccc(CC(=O)N[C@@H](CCCCNC(=O)/C=C/c2cccnc2)C(=O)N[C@@H](CCCC(=O)O)C(=O)NC2(C(=O)NCCOCCOCCNC(=O)CCC(=O)NCCOCCOCCNC(=O)CCC(=O)N[C@@H](CCCCNC(=O)CN3CCCN4CCN(CCCN(CP(=O)(O)O)CC4)CC3)C(N)=O)CCCCC2)cc1 [^64Cu-CB-TE1A1P-LLP2A, metal not drawn] | 471 fmol/mg and 471 ± 14 fmol/mg | 6.2 ± 1.7 | 3.2 ± 0.4 | 2.3 ± 0.3 | 32.6 ± 19 | 17.9 ± 2.3 | 19.5 ± 3 | 13 ± 1.4 | 11.4 ± 2.3 | significantly reduced | more than 2 fold | – | –
Cc1ccccc1NC(=O)Nc1ccc(CC(=O)N[C@@H](CCCCNC(=O)/C=C/c2cccnc2)C(=O)N[C@@H](CCCC(=O)O)C(=O)NC2(C(=O)NCCOCCOCCNC(=O)CCC(=O)NCCOCCOCCNC(=O)CCC(=O)N[C@@H](CCCCNC(=O)CN3CCCN4CCN(CCCN(CC(=O)O)CC4)CC3)C(N)=O)CCCCC2)cc1 [^64Cu-CB-TE2A-LLP2A, metal not drawn, reference compound] | 304 fmol/mg and 304 ± 18 fmol/mg | – | – | – | – | – | – | – | – | – | – | 4.2 ± 1.4 | 5.5 ± 0.9

Reference: PMC3563241 (Nuclear medicine and biology, 2012)
